# MEKK2wt PB1 HTS: raises or lowers MEK5 binding to wildtype human MEKK2 PB1 domain | Q9Y2U5 | 290,000 compounds, 1.1% hits | binding response (% of control), % at 10 µM | bead flow cytometry, Alexa488-MEK5 binding to MEKK2 WT; actives lie on both sides; in the data active means binding response below about 67% or above about 130%
# MEKK2mut PB1 HTS: signal of MEK5 binding to mutant human MEKK2 PB1 domain | bead flow cytometry, Alexa488-MEK5 binding to MEKK2 mutant | percent response, % at 10 µM | 290,000 compounds, 0.35% hits | AID 1530; in the data active means percent response above about 24%, passing the limit was not always enough
# MEKK3 PB1 HTS: modulators (inhibitors or enhancers) of MEK5 binding to human MEKK3 PB1 domain. 290,000 compounds, 1.4% hits. binding response (% of control), % at 10 µM. bead-based flow cytometry, Alexa488-MEK5 binding to MEKK3; actives lie on both sides; 0 = blocked by unlabeled MEK5, 100 = vehicle;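 active means binding response more than 3 SD above or below the average of its plate-row segment, actives on both sides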;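 further: Alexa488 bead fluorescence after subtracting the streptavidin-only scavenger bead signal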
# B2AR ag: agonists of human beta-2 adrenergic receptor inducing internalization; response, % (test concentration not listed); AID 504454; Am2.2-beta2AR cells, FAP receptor internalization, flow cytometry; 340,000 compounds, 0.43% hits;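 active means response above a set limit, near 3 SD of response in nonfluorescent compounds, cut at about 42% in these data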
# Dynein transport: blocks dynein driven cargo transport along microtubules. 3617.4 mouse cells, GR-EGFP nuclear translocation imaging; test concentration mostly 20 µM; stimulated with dexamethasone, 1 µM; hits give low values. 220,000 compounds, 0.47% hits. z-score, hits read low;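 active means plate z-score of nuclear minus cytoplasmic receptor signal below a set negative limit, without overly bright fluorescence or cell loss, cut at about -3.5 in these data, passing the limit was not always enough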;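 further: z-score of nuclear minus cytoplasmic ring GR-EGFP intensity difference per well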
#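 Buffer or medium: Induction medium lacking tetracycline, stripped serum | Also added: Dexamethasone agonist, 1.0 µM final, for 30 min | Timing: 48 h induction, 1 h compound, 30 min dex at 37 °C | Detection: Formaldehyde fixation, Hoechst nuclear stain, 10x automated fluorescence imaging | Measure: Nuclear versus cytoplasmic GR-EGFP signal, averaged per well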
# ATG4B inh: inhibitors of human ATG4B cysteine protease | ATG4B cleavage of LC3-PLA2, NBD-HPC fluorescence, 1 h | inhibition, % at 8.33 µM | 340,000 compounds, 0.51% hits; in the data active means inhibition above about 40%
# MEKK2wt confirm: raises or lowers MEK5 binding to wildtype human MEKK2, retest. shares compounds with MEKK3 PB1 HTS. AID 1892. binding response (% of control), % at 10 µM. bead flow cytometry, Alexa488-MEK5 binding to MEKK2 WT; actives lie on both sides. 5,900 compounds, 2.4% hits; in the data active means binding response below about 16% or above about 210%; inactive means in between
# MEKK2mut confirm: signal of MEK5 binding to mutant human MEKK2, retest; shares compounds with MEKK3 PB1 HTS; bead flow cytometry, Alexa488-MEK5 binding to MEKK2 mutant; percent response, % at 10 µM; 5,900 compounds, 2% hits; AID 1893; in the data active means percent response mostly above about 71%, no sharp cut-off; inactive means mostly below about 38%;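 further: higher means compound restores mutant binding toward wildtype level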
# MEKK3 confirm: MEKK3-MEK5 PB1 inhibition, single concentration confirmation | 5,900 compounds, 1.8% hits | binding response (% of control), % at 10 µM | shares compounds with MEKK3 PB1 HTS | AID 1894 | bead flow cytometry, Alexa488-MEK5 binding to MEKK3; hits give low values;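 active means binding response below 72% of control, or above a set upper limit, though filed actives all read lower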;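 further: 100% = DMSO only wells and 0% = binding blocked by excess unlabeled MEK5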
# * marks the source's active call; other numbers are inactive results; x = not tested or not shown; [ ] = dose if it differs, or a comment. Most compounds without a hit are left out; they make up all but 2.9% or so of the library.
SMILES,MEKK2wt PB1 HTS,MEKK2mut PB1 HTS,MEKK3 PB1 HTS,B2AR ag,Dynein transport,ATG4B inh,MEKK2wt confirm,MEKK2mut confirm,MEKK3 confirm
OC(CN1CCN(c2ccccn2)CC1)Cn1c2ccc(Cl)cc2c2cc(Cl)ccc21 (stereo unspecified),137.0*,13.0,111.0,2.0,0.394,-8.4,132.0,15.0,106.0
Cc1cc(N/N=C/c2ccc(N(C)C)cc2)c2ccccc2n1,100.0,7.0,104.0,-7.5,x,-0.2,x,x,x
COc1ccc(CN2CC(=O)N(c3ccc(C)cc3)C2=S)cc1OC,97.0,-1.0,97.0,-0.4,-0.105,9.8,x,x,x
CCn1c(CC(=O)Nc2ccc(Cl)c(Cl)c2)nnc1SCc1ccc(Cl)cc1,14.0*[inhibitor],2.0,8.0*[inhibitor],-6.1,x,4.8,107.0,3.0,106.0
CC(=O)Nc1ccc(NC(=O)COC(=O)CCc2nc3ccccc3s2)cc1,103.0,-1.0,108.0,0.6,-0.533,-14.7,x,x,x
Cc1ccc2nsnc2c1NC(=O)c1cccc([N+](=O)[O-])c1,110.0,1.0,134.0*,x,-0.408,x,93.0,-3.0,93.0
CS(=O)(=O)N(CC(=O)Nc1cccc([N+](=O)[O-])c1)c1cccc(F)c1,102.0,-2.0,100.0,9.9,-0.292,6.7,x,x,x
O=C(NS(=O)(=O)c1ccc(Cl)s1)c1ccccc1,193.0*,23.0,112.0,-0.8,x,-0.3,115.0,9.0,103.0
COc1ccc(NC(=O)c2cc3c(s2)CCC(C)C3)cc1S(=O)(=O)N1CCOCC1 (stereo unspecified),98.0,-2.0,97.0,13.2,-0.284,-20.6,x,x,x
Cc1c(C(=O)OC(C)C)sc(N)c1C(=O)OC(C)C,104.0,0.0,131.0*,-3.3,-0.212,11.2,102.0,-2.0,102.0
c1ccc(NC2=NCCN2CCC2CCCC2)cc1,106.0,-1.0,100.0,-1.9,x,3.1,x,x,x
CC1CN(CCCCOc2ccc(C(C)C)cc2)CC(C)O1 (stereo unspecified),2.0*[inhibitor],-15.0,2.0*[inhibitor],-13.4,-0.966,3.0,104.0,4.0,103.0
CC1CN(C(=O)Cn2cc(SCC(=O)N3CCOCC3)c3ccccc32)CC(C)O1 (stereo unspecified),-2.0*[inhibitor],-15.0,1.0*[inhibitor],5.0,x,-5.7,109.0,5.0,110.0
Cc1cc2nc(SCCOC(=O)Nc3cccc(Cl)c3)nc(C)c2cc1C,111.0,1.0,153.0*,3.9,-0.173,-7.8,98.0,-3.0,102.0
Clc1ccc(OCCCN2CCCC2)cc1Cl,107.0,1.0,131.0*,7.0,-1.74,10.0,115.0,5.0,104.0
CN(Cc1ccccc1)S(=O)(=O)c1ccc2c(c1)n(C)c(=O)c(=O)n2C,120.0,32.0,130.0*,1.3,0.794,-6.2,97.0,0.0,97.0
COc1cc(C(=O)NCC(c2ccco2)N2CCc3ccccc3C2)cc(OC)c1OC (stereo unspecified),x,x,x,-2.7,x,-1.7,x,x,x
CCN1CCc2nc(NC(=O)Cc3ccc4c(c3)OCCO4)sc2C1,140.0*,9.0,98.0,2.5,0.96,-3.7,163.0,46.0,111.0
Cc1cccc(NC(=S)N/N=C/c2ccc([N+](=O)[O-])s2)c1,50.0*[inhibitor],-7.0,86.0,-0.9,0.321,-18.7,63.0,-23.0,91.0
Cc1cc(C)c2nc(C)cc(N/N=C/c3ccc(O)cc3)c2c1,237.0*,119.0*,115.0,-1.2,x,-5.6,244.0*,102.0*,111.0

# Assay outcomes (PubChem BioAssay)
